Results reported in ChEMBL document CHEMBL1140739, “Modulation of cellular apoptosis with apoptotic protease-activating factor 1 (Apaf-1) inhibitors” (2008).
The source made the active and inactive calls. The rule behind the calls is not given here. Starred links: 1 amine or outer side, 2 acyl side, 3 side chain; linkers in the order of their positions; H or OH if unused. Non-standard residues stand in square brackets, D forms with d. Residues, ends and D or L forms follow the SMILES beside them. N(2,4-Cl2-phenethyl)Gly = O=C(O)CNCCc1ccc(Cl)cc1Cl; X1 = O=C(CN(CCC(c1ccccc1)c1ccccc1)[*:1])[*:2]

What was measured:
U-937 [1] = assay: Cytotoxicity against human U937 cells after 24 hrs by MTT assay; type: functional, cell-based
Method in brief: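 U937 cells in RPMI 1640 with 10% FCS and 2 mM L-glutamine were seeded at 2.5 × 10³ or 4 × 10³ cells/well and settled for 24 h. Filter-sterilized compounds were added at final 1, 5 and 10 µM (polymer conjugate at 20, 50 and 100 µM drug equivalent) for 19 h. MTT was then added for a further 5 h, giving 24 h total exposure. Formazan was dissolved in DMSO and read at 570 nm; mean ± SE, n > 3.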

SAOS-2 [2] = assay: Inhibition of apoptosome activity in human Saos2 cells assessed as inhibition of caspase 3 at 5 uM after 24 hrs by fluorimetric DEVDase assay; type: functional; details: SAOS-2, 24 h
Method in brief: (§1)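 Apoptosis was induced with doxorubicin in PBS (HeLa 2 µg/mL, 3 × 10⁵ cells/plate; U-2 OS 2.5 µg/mL, 3.5 × 10⁵ cells/plate) or with doxycycline 2 µg/mL (Saos-2, tet-ON Bax, 2 × 10⁵ cells/plate). Compound was added 30 min later at 5 µM, and cells were harvested at 24, 48 or 72 h. Lysis was by PIPES/KCl/EDTA/MgCl₂/DTT buffer with three freeze-thaw cycles. Protein was equalized by BCA, then 20 µM Ac-DEVD-afc was added in PBS with 10% glycerol, 0.1 mM EDTA and 2 mM DTT. Fluorescence was read at 37 °C (ex 400, em 508 nm) as ΔFU/min; mean ± SE, n > 3.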

SAOS-2 [3] = assay: Antiapoptotic activity against human Saos2 cells assessed as cell recovery at 5 uM after 24 hrs by flow cytometry; type: functional
SAOS-2 [4] = assay: Antiapoptotic activity against human Saos2 cells assessed as inhibition of doxycyclin-induced cell death after 24 hrs by flow cytometry; type: functional, cell-based
A549 = assay: Antiapoptotic activity against human A549 cells assessed as inhibition of doxorubicin-induced cell death after 24 hrs by flow cytometry; type: functional, cell-based
U2OS [5] = assay: Antiapoptotic activity against human U2OS cells assessed as inhibition of doxorubicin-induced cell death after 24 hrs by flow cytometry; type: functional, cell-based
HeLa [6] = assay: Antiapoptotic activity against human HeLa cells assessed as inhibition of doxorubicin-induced cell death after 24 hrs by flow cytometry; type: functional, cell-based
U2OS [7] = assay: Antiapoptotic activity against human U2OS cells assessed as inhibition of doxorubicin-induced cell death by flow cytometry; type: functional, cell-based
U2OS [8] = assay: Inhibition of apoptosome activity in human U2OS cells assessed as inhibition of caspase 3 at 5 uM after 48 hrs by fluorimetric DEVDase assay; type: functional; method in brief: as §1
SAOS-2 [9] = assay: Antiapoptotic activity against human Saos2 cells assessed as inhibition of doxycyclin-induced cell death at 1 uM by flow cytometry; type: functional
SAOS-2 [10] = assay: Inhibition of apoptosome activity in human Saos2 cells assessed as inhibition of caspase 3 after 24 hrs by fluorimetric DEVDase assay; type: functional, cell-based
U-937 [11] = assay: Antiapoptotic activity against human U937 cells assessed as inhibition of doxorubicin-induced cell death after 24 hrs by flow cytometry; type: functional, cell-based
HeLa [12] = assay: Inhibition of apoptosome activity in human HeLa cells assessed as inhibition of caspase 3 at 5 uM after 48 hrs by fluorimetric DEVDase assay; type: functional; method in brief: as §1

SMILES	inhibition at 5 µM (SAOS-2 [2])	Activity (SAOS-2 [3])	further results
CC[C@H](C)[C@H](NC(=O)[C@H](CCCCN)NC(=O)[C@@H](NC(=O)[C@H](CCC(N)=O)NC(=O)[C@@H](N)CCCNC(=N)N)[C@@H](C)CC)C(=O)N[C@@H](Cc1c[nH]c2ccccc12)C(=O)N[C@@H](Cc1ccccc1)C(=O)N[C@@H](CCC(N)=O)C(=O)N[C@@H](CC(N)=O)C(=O)N[C@@H](CCCNC(=N)N)C(=O)N[C@@H](CCCNC(=N)N)C(=O)N[C@@H](CCSC)C(=O)N[C@@H](CCCCN)C(=O)N[C@@H](Cc1c[nH]c2ccccc12)C(=O)N[C@@H](CCCCN)C(=O)N[C@@H](CCCCN)C(=O)NCC(=O)NCC(=O)N(CCc1ccc(Cl)cc1Cl)CC(=O)N(CCC(c1ccccc1)c1ccccc1)CC(=O)N(CCc1ccc(Cl)cc1Cl)CC(N)=O	–	–	Activity (U-937 [1]): Toxic
NC(=O)CN(CCc1ccc(F)cc1)C(=O)C1CC(=O)N(CCc2ccc(Cl)cc2Cl)CC(=O)N1CCC(c1ccccc1)c1ccccc1 (stereo unspecified)	34%	57%	–
COc1ccccc1CCN(CC(N)=O)C(=O)C1CC(=O)N(CCc2ccc(Cl)cc2Cl)CC(=O)N1CCC(c1ccccc1)c1ccccc1 (stereo unspecified)	1%	41%	–
NC(=O)CN(C(=O)C1CC(=O)N(CCc2ccc(Cl)cc2Cl)CC(=O)N1CCC(c1ccccc1)c1ccccc1)C1CC1 (stereo unspecified)	16%	10%	–
NC(=O)CN(CC1CCCO1)C(=O)C1CC(=O)N(CCc2ccc(Cl)cc2Cl)CC(=O)N1CCC(c1ccccc1)c1ccccc1 (stereo unspecified)	–	9%	–
CCCCN(CC(N)=O)C(=O)C1CC(=O)N(CCc2ccc(Cl)cc2Cl)CC(=O)N1CCC(c1ccccc1)c1ccccc1 (stereo unspecified)	45%	2%	–
CC(=O)NCCN(CC(N)=O)C(=O)C1CC(=O)N(CCc2ccc(Cl)cc2Cl)CC(=O)N1CCC(c1ccccc1)c1ccccc1 (stereo unspecified)	21%	12%	–
NC(=O)CN(CCc1ccc(Cl)cc1)C(=O)C1CC(=O)N(CCc2ccc(Cl)cc2Cl)CC(=O)N1CCC(c1ccccc1)c1ccccc1 (stereo unspecified)	2%	23%	–
NC(=O)CN(CCc1ccccc1F)C(=O)C1CC(=O)N(CCc2ccc(Cl)cc2Cl)CC(=O)N1CCC(c1ccccc1)c1ccccc1 (stereo unspecified)	51%	16%	–
NC(=O)CN(CCc1ccc(Cl)cc1Cl)C(=O)C1CC(=O)N(CCc2ccc(Cl)cc2Cl)CC(=O)N1CCC(c1ccccc1)c1ccccc1 (stereo unspecified)	53%	50%	Activity (SAOS-2 [4]): Active; Activity (A549): Active; Activity (U2OS [5]): Active; Activity (HeLa [6]): Active; Activity (U2OS [7]): Active; Activity (U-937 [1]): Not toxic; inhibition at 5 µM (U2OS [8]): 50%; inhibition at 1 µM (SAOS-2 [9]): 60%; Activity (SAOS-2 [10]): Active; Activity (U-937 [11]): Active; inhibition at 5 µM (HeLa [12]): 60%
CC(C)C[C@H](NC(=O)[C@H](C)NC(=O)[C@H](CCCCN)NC(=O)[C@@H](NC(=O)[C@@H](N)CS)[C@@H](C)O)C(=O)NCC(=O)N[C@@H](CS)C(=O)NCC(=O)NCC(=O)N[C@@H](Cc1ccc(O)cc1)C(=O)NCC(=O)N[C@@H](CCCNC(=N)N)C(=O)N[C@@H](CCCCN)C(=O)N[C@@H](CCCCN)C(=O)N[C@@H](CCCNC(=N)N)C(=O)N[C@@H](CCCNC(=N)N)C(=O)N[C@@H](CCC(N)=O)C(=O)N[C@@H](CCCNC(=N)N)C(=O)N[C@@H](CCCNC(=N)N)C(=O)N[C@@H](CCCNC(=N)N)C(=O)N(CCc1ccc(Cl)cc1Cl)CC(=O)N(CCC(c1ccccc1)c1ccccc1)CC(=O)N(CCc1ccc(Cl)cc1Cl)CC(N)=O (H-CTKALGCGGYGRKKRRQRRR[N(2,4-Cl2-phenethyl)Gly][X1][N(2,4-Cl2-phenethyl)Gly]-NH2)	–	–	Activity (U2OS [7]): inactive; Activity (U-937 [1]): Toxic
